Several values for one entry are separate records, joined by “and”; a condition that tells them apart may be missing. Identical values can stand only once.
Test system: Fibroblast
Assay: Multiplex assay against human fibroblast
Assay type: toxicity, cell-based
In short: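 Cells stained live at seeding with Hoechst33342, BioTracker Green Microtubule Cytoskeleton Dye, MitoTracker Red and Annexin V Alexa Fluor 680 were imaged on a CQ1 microscope at 37°C and 5% CO2 after compound addition. Their classification by CellPathfinder machine-learning gating ran from Hoechst high-intensity objects versus normal cells, to healthy, pyknosed or fragmented nuclei among normal cells, to mitotic or apoptotic among pyknosed cells. Tubulin, mitochondrial-mass and membrane-permeability phenotypes are per cents of healthy-nucleus cells.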

[1] = 12 h, 1 µM, compound concentration 1 uM
[2] = 12 h, 10 µM, compound concentration 10 uM
[3] = 24 h, 1 µM, compound concentration 1 uM
[4] = 24 h, 10 µM, compound concentration 10 uM
[5] = 48 h, 1 µM, compound concentration 1 uM
[6] = 48 h, 10 µM, compound concentration 10 uM

COC[C@@H](c1ccc(C(F)(F)F)cc1)N1CCN(C2(C)CCN(C(=O)c3c(C)ncnc3C)CC2)C[C@@H]1C.O=C(O)/C=C\C(=O)O [VICRIVIROC MALEATE]
Population Apoptotic (%) [1]: 36% | Population Fragmented Nuclei (%) [1]: 23% | Population Healthy Nuclei (%) [1]: 53% and 51% | Population Hoechst High Intensity Objects (%) [1]: 4% | Population Membrane Permeable-Phenotype (%) [1]: 2% and 5% | Population Mitochondria Different-Phenotype (%) [1]: 11% and 13% | Population Mitotic Cells (%) [1]: 63% | Population Normal (%) [1]: 95% | Population Pyknosed Nuclei (%) [1]: 22% and 25% | Population Tubulin-Different-Phenotype (%) [1]: 16% and 41% | Total Cell Count [1]: 138 and 190 | Population Apoptotic (%) [2]: 58% and 33% | Population Fragmented Nuclei (%) [2]: 26% and 48% | Population Healthy Nuclei (%) [2]: 59% and 33% | Population Hoechst High Intensity Objects (%) [2]: 17% and 20% | Population Membrane Permeable-Phenotype (%) [2]: 2% and 12% | Population Mitochondria Different-Phenotype (%) [2]: 4% | Population Mitotic Cells (%) [2]: 41% and 66% | Population Normal (%) [2]: 82% and 79% | Population Pyknosed Nuclei (%) [2]: 14% and 18% | Population Tubulin-Different-Phenotype (%) [2]: 45% and 67% | Total Cell Count [2]: 208 and 186 | Population Apoptotic (%) [3]: 66% and 30% | Population Fragmented Nuclei (%) [3]: 21% and 28% | Population Healthy Nuclei (%) [3]: 57% and 50% | Population Hoechst High Intensity Objects (%) [3]: 3% | Population Membrane Permeable-Phenotype (%) [3]: 1% and 8% | Population Mitochondria Different-Phenotype (%) [3]: 7% and 20% | Population Mitotic Cells (%) [3]: 33% and 69% | Population Normal (%) [3]: 96% | Population Pyknosed Nuclei (%) [3]: 20% and 21% | Population Tubulin-Different-Phenotype (%) [3]: 18% and 41% | Total Cell Count [3]: 138 and 204 | Population Apoptotic (%) [4]: 73% and 42% | Population Fragmented Nuclei (%) [4]: 23% and 46% | Population Healthy Nuclei (%) [4]: 64% and 39% | Population Hoechst High Intensity Objects (%) [4]: 12% and 21% | Population Membrane Permeable-Phenotype (%) [4]: 0% and 8% | Population Mitochondria Different-Phenotype (%) [4]: 5% and 12% | Population Mitotic Cells (%) [4]: 26% and 57% | Population Normal (%) [4]: 87% and 78% | Population Pyknosed Nuclei (%) [4]: 11% and 14% | Population Tubulin-Different-Phenotype (%) [4]: 42% and 60% | Total Cell Count [4]: 196 and 183 | Population Apoptotic (%) [5]: 59% and 53% | Population Fragmented Nuclei (%) [5]: 21% and 33% | Population Healthy Nuclei (%) [5]: 56% and 50% | Population Hoechst High Intensity Objects (%) [5]: 3% and 5% | Population Membrane Permeable-Phenotype (%) [5]: 0% and 9% | Population Mitochondria Different-Phenotype (%) [5]: 7% and 19% | Population Mitotic Cells (%) [5]: 40% and 46% | Population Normal (%) [5]: 96% and 95% | Population Pyknosed Nuclei (%) [5]: 21% and 15% | Population Tubulin-Different-Phenotype (%) [5]: 34% and 58% | Total Cell Count [5]: 127 and 180 | Population Apoptotic (%) [6]: 73% and 53% | Population Fragmented Nuclei (%) [6]: 23% and 54% | Population Healthy Nuclei (%) [6]: 65% and 35% | Population Hoechst High Intensity Objects (%) [6]: 14% and 20% | Population Membrane Permeable-Phenotype (%) [6]: 0% and 9% | Population Mitochondria Different-Phenotype (%) [6]: 5% and 10% | Population Mitotic Cells (%) [6]: 26% and 46% | Population Normal (%) [6]: 85% and 79% | Population Pyknosed Nuclei (%) [6]: 10% and 9% | Population Tubulin-Different-Phenotype (%) [6]: 48% and 61% | Total Cell Count [6]: 206 and 193

O=C(NCCNCC(O)COc1ccc(O)cc1)N1CCOCC1.O=C(NCCNCC(O)COc1ccc(O)cc1)N1CCOCC1.O=C(O)/C=C/C(=O)O (centres undefined) [XAMOTEROL FUMARATE]
Population Apoptotic (%) [1]: 63% and 43% | Population Fragmented Nuclei (%) [1]: 15% and 23% | Population Healthy Nuclei (%) [1]: 67% and 53% | Population Hoechst High Intensity Objects (%) [1]: 2% and 4% | Population Mitochondria Different-Phenotype (%) [1]: 4% and 7% | Population Mitotic Cells (%) [1]: 36% and 56% | Population Normal (%) [1]: 97% and 95% | Population Pyknosed Nuclei (%) [1]: 17% and 23% | Population Tubulin-Different-Phenotype (%) [1]: 24% and 55% | Total Cell Count [1]: 114 and 167 | Population Apoptotic (%) [2]: 30% and 17% | Population Fragmented Nuclei (%) [2]: 21% and 30% | Population Healthy Nuclei (%) [2]: 64% and 49% | Population Hoechst High Intensity Objects (%) [2]: 4% and 5% | Population Membrane Permeable-Phenotype (%) [2]: 2% and 4% | Population Mitochondria Different-Phenotype (%) [2]: 5% and 11% | Population Mitotic Cells (%) [2]: 70% and 82% | Population Normal (%) [2]: 95% and 94% | Population Pyknosed Nuclei (%) [2]: 14% and 20% | Population Tubulin-Different-Phenotype (%) [2]: 32% and 43% | Total Cell Count [2]: 143 and 154 | Population Apoptotic (%) [3]: 68% and 50% | Population Fragmented Nuclei (%) [3]: 20% and 28% | Population Healthy Nuclei (%) [3]: 63% and 52% | Population Hoechst High Intensity Objects (%) [3]: 1% and 2% | Population Mitochondria Different-Phenotype (%) [3]: 2% and 6% | Population Mitotic Cells (%) [3]: 31% and 50% | Population Normal (%) [3]: 98% and 97% | Population Pyknosed Nuclei (%) [3]: 15% and 19% | Population Tubulin-Different-Phenotype (%) [3]: 25% and 63% | Total Cell Count [3]: 121 and 149 | Population Apoptotic (%) [4]: 62% and 42% | Population Fragmented Nuclei (%) [4]: 20% and 34% | Population Healthy Nuclei (%) [4]: 67% and 54% | Population Hoechst High Intensity Objects (%) [4]: 1% | Population Membrane Permeable-Phenotype (%) [4]: 0% and 5% | Population Mitochondria Different-Phenotype (%) [4]: 0% and 8% | Population Mitotic Cells (%) [4]: 37% and 57% | Population Normal (%) [4]: 98% | Population Pyknosed Nuclei (%) [4]: 12% and 11% | Population Tubulin-Different-Phenotype (%) [4]: 31% and 41% | Total Cell Count [4]: 135 and 172 | Population Apoptotic (%) [5]: 65% and 40% | Population Fragmented Nuclei (%) [5]: 27% and 42% | Population Healthy Nuclei (%) [5]: 57% and 46% | Population Hoechst High Intensity Objects (%) [5]: 1% and 2% | Population Membrane Permeable-Phenotype (%) [5]: 1% and 7% | Population Mitochondria Different-Phenotype (%) [5]: 2% and 4% | Population Mitotic Cells (%) [5]: 35% and 60% | Population Normal (%) [5]: 98% and 97% | Population Pyknosed Nuclei (%) [5]: 15% and 10% | Total Cell Count [5]: 131 and 140 | Population Apoptotic (%) [6]: 56% and 52% | Population Fragmented Nuclei (%) [6]: 25% and 33% | Population Healthy Nuclei (%) [6]: 62% and 54% | Population Hoechst High Intensity Objects (%) [6]: 4% and 3% | Population Membrane Permeable-Phenotype (%) [6]: 1% and 6% | Population Mitochondria Different-Phenotype (%) [6]: 3% and 4% | Population Mitotic Cells (%) [6]: 43% and 47% | Population Normal (%) [6]: 95% and 96% | Population Pyknosed Nuclei (%) [6]: 11% | Population Tubulin-Different-Phenotype (%) [6]: 33% and 48% | Total Cell Count [6]: 144 and 157

Reference: ChEMBL document CHEMBL5724801, “EUbOPEN Chemogenomics Library - Multiplex” (2024)
